Assay results: ChEMBL document CHEMBL1156280, “Design and synthesis of boron-containing PDE4 inhibitors using soft-drug strategy for potential dermatologic anti-inflammatory application” (Bioorg Med Chem Lett, 2010)

Experiments:
[1] = Inhibition of PDE4
[2] = Chemical stability in phosphate buffer of pH 7.4 assessed as change in ester; format: physicochemical; details: read-out: Activity
Procedure, shortened: (§1)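 Compounds at 5 µM final in female CD-1 mouse plasma (K2EDTA) or PBS pH 7.4, 37 °C with mild shaking for 1 h. A time-0 plate was held on ice. Reactions were quenched with internal standard in acetonitrile or methanol, then centrifuged, and the supernatant was analysed by LC/MS/MS for loss of ester and appearance of the corresponding acid. Triplicates, values are means.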

Plasma [3] = assay: Metabolic stability in CD1 mouse plasma assessed as change in ester; format: ADME, cell-free; procedure, shortened: as §1
Plasma [4] = assay: Metabolic stability in CD1 mouse plasma assessed as change in formation of acid; format: ADME, cell-free; procedure, shortened: as §1
THP-1 [5] = assay: Antiinflammatory activity in human THP1 cells assessed as inhibition of TNFalpha release; format: functional, cell-based
THP-1 [6] = assay: Antiinflammatory activity in human THP1 cells assessed as inhibition of IL2 release; format: functional, cell-based
THP-1 [7] = assay: Antiinflammatory activity in human THP1 cells assessed as inhibition of IFN-gamma release; format: functional, cell-based
THP-1 [8] = assay: Antiinflammatory activity in human THP1 cells assessed as inhibition of IL5 release; format: functional, cell-based
THP-1 [9] = assay: Antiinflammatory activity in human THP1 cells assessed as inhibition of IL10 release; format: functional, cell-based
[10] = Half life in CD1 mouse at 25 mg/kg, iv; format: ADME, organism-based; set-up: dose 25 mg/kg, route intravenous; details: in vivo
Procedure, shortened: (§2)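 A single 25 mg/kg iv dose in 1-methyl-2-pyrrolidone/propylene glycol/PEG-400 (10:40:50, v/v/v) was given to non-fasted CD-1 mice, n = 3. Plasma ester and acid were measured over 6 h. Non-compartmental analysis gave the PK parameters, and iv bioavailability was taken as 100%.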

[11] = Tmax in CD1 mouse at 100 mg/kg, sc; format: ADME, organism-based; set-up: dose 100 mg/kg, route subcutaneous; details: in vivo
Procedure, shortened: (§3)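 Non-fasted CD-1 mice (n = 3 per group) received a single 100 mg/kg dose sc or po as a suspension in 1% carboxymethylcellulose. Plasma ester and its acid metabolite were followed over 6 h. Parameters came from a non-compartmental model, with bioavailability referenced to iv set at 100%.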

[12] = Tmax in CD1 mouse at 100 mg/kg, po; format: ADME, organism-based; set-up: dose 100 mg/kg, route oral; details: in vivo; procedure, shortened: as §3
[13] = Cmax in CD1 mouse at 100 mg/kg, sc; format: ADME, organism-based; set-up: dose 100 mg/kg, route subcutaneous; details: in vivo; procedure, shortened: as §3
[14] = Cmax in CD1 mouse at 100 mg/kg, po; format: ADME, organism-based; set-up: dose 100 mg/kg, route oral; details: in vivo; procedure, shortened: as §3
[15] = Cmax in CD1 mouse at 25 mg/kg, iv; format: ADME, organism-based; set-up: dose 25 mg/kg, route intravenous; details: in vivo; procedure, shortened: as §2
[16] = AUC in CD1 mouse at 100 mg/kg, sc; format: ADME, organism-based; set-up: dose 100 mg/kg, route subcutaneous; details: plasma; procedure, shortened: as §3
[17] = AUC in CD1 mouse at 100 mg/kg, po; format: ADME, organism-based; set-up: dose 100 mg/kg, route oral; details: plasma; procedure, shortened: as §3
[18] = Bioavailability in CD1 mouse at 100 mg/kg, sc; format: ADME, organism-based; details: in vivo; procedure, shortened: as §3
[19] = Oral bioavailability in CD1 mouse at 100 mg/kg; format: ADME, organism-based; details: in vivo; procedure, shortened: as §3
Mus musculus [20] = assay: Bioavailability in CD1 mouse at 25 mg/kg, iv; format: ADME, organism-based; details: in vivo; procedure, shortened: as §2
Mus musculus [21] = assay: Antiinflammatory activity in mouse assessed as inhibition of phorbol ester-induced ear edema at 1 mg/ear; format: functional
[22] = Chemical stability in phosphate buffer of pH 7.4 assessed as formation of acid; format: physicochemical; procedure, shortened: as §1
Mus musculus [23] = assay: Antiinflammatory activity in mouse assessed as inhibition of phorbol ester-induced ear edema at 3 mg/ear; format: functional
[24] = Inhibition of PDE4 at 10 uM

Structure (SMILES)	IC50 [1] [nM]	percent change in ester [2] [%]	Activity (Plasma [3]) [%]	Activity (Plasma [4]) [%]	other results
COC(=O)c1ccc(Oc2ccc3c(c2)COB3O)cc1	287	-8.9	-43.6	29.4	
CCCOC(=O)c1ccc(Oc2ccc3c(c2)COB3O)cc1	763	-8.8	-94.9	58.8	
N#Cc1ccc(Oc2ccc3c(c2)COB3O)cc1 [CRISABOROLE]	490				
CC(C)OC(=O)c1ccc(Oc2ccc3c(c2)COB3O)cc1	130	-10.6	-58.9	27.6	
CCOC(=O)c1ccc(Oc2ccc3c(c2)COB3O)nc1	47	-2.4	-72.5		IC50 (THP-1 [5]): 200 nM; IC50 (THP-1 [6]): 100 nM; IC50 (THP-1 [7]): 100 nM; IC50 (THP-1 [8]): 200 nM; IC50 (THP-1 [9]): 460 nM; half-life [10]: 61.8 min; Tmax [11]: 30 min; Tmax [12]: 15 min; Cmax [13]: 12700 ng/mL; Cmax [14]: 4390 ng/mL; Cmax [15]: 12500 ng/mL; AUC [16]: 14500 ng·h/mL; AUC [17]: 1660 ng·h/mL; bioavailability [18]: 97.8%; bioavailability [19]: 10.8%; F (Mus musculus [20]): 100%; inhibition (INH) (Mus musculus [21]): 59%
CC(C)OC(=O)c1ccc(Oc2ccc3c(c2)COB3O)nc1	113	2.4	-60.5	36.4	Activity [22]: 1.4%
O=C(O)c1ccc(Oc2ccc3c(c2)COB3O)cc1	6420				
COC(=O)c1ccc(Oc2ccc3c(c2)COB3O)nc1	84	-9.8	-42.4	31.6	Activity [22]: 0.4%
CCCCOC(=O)c1ccc(Oc2ccc3c(c2)COB3O)nc1	94.5	-8.9	-98	76.6	Activity [22]: 0.4%
CCOC(=O)c1ccc(Oc2ccc3c(c2)COB3O)cc1	219	-3.2	-76.2	53.6	
CCCOC(=O)c1ccc(Oc2ccc3c(c2)COB3O)nc1	130	-13.6	-92.5	79.8	Activity [22]: 0.5%
N#Cc1ccc(Oc2ccc3c(c2)COB3O)nc1	180				
COc1ccc(C2CNC(=O)C2)cc1OC1CCCC1 (stereo not drawn) [ROLIPRAM]					inhibition (INH) (Mus musculus [21]): 6%; inhibition (INH) (Mus musculus [23]): 53%
C[C@@H]1C[C@H]2[C@@H]3CCC4=CC(=O)C=C[C@]4(C)[C@@]3(F)[C@@H](O)C[C@]2(C)[C@@]1(O)C(=O)CO [DEXAMETHASONE]					inhibition (INH) (Mus musculus [21]): 68%
O=C(O)c1ccc(Oc2ccc3c(c2)COB3O)nc1					inhibition [24]: 5%; IC50 (THP-1 [5]): > 10000 nM; IC50 (THP-1 [6]): > 10000 nM; IC50 (THP-1 [7]): > 10000 nM; IC50 (THP-1 [8]): > 10000 nM; IC50 (THP-1 [9]): > 10000 nM
